Measurements taken from paper PMC3823002 (Journal of Cellular and Molecular Medicine, 2009).

Key:
endothelial GM7373 cells = assay: GM7373 cell proliferation triggered by different mitogenic stimuli; type: cell-based, bovine
FGF2/FGFR1 interaction = FGF2/FGFR1 interaction (Homo sapiens, UniProt P09038); assay: BIAcore competition: binding of free FGF2 to immobilized sFGFR1; conditions: FGF2 50 nM, sFGFR1(IIIc)/Fc chimera-coated BIAcore sensor chip; for effect on binding of FGF2 to immobilized sFGFR1(IIIc)/Fc chimera: peptide 1.0 μM
FGF2/FGFR1 interaction, sequence (P09038 134-288): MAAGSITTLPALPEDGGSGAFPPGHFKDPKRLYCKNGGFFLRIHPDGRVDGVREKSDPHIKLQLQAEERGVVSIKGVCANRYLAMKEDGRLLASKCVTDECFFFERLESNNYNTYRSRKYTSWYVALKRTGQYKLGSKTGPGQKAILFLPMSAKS

FGF2 = assay: STD NMR analysis of peptide/FGF2 interaction; type: binding, human; conditions: STD NMR in the presence of 50 μM FGF2, reducing conditions; result in words
How it was run: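 500 MHz STD NMR used 50 µM FGF2 plus 1.9 mM peptide in 30 mM phosphate (95% D2O), 8 mM DTT, 40 mM NaCl, pH 6.8. Saturation lasted 3 s, with a 30 ms T1ρ filter and 192 transients. Off-resonance reference minus saturated spectrum gave STD; the factor is ISTD/I0. A peptide-only control was run. Titrations spanned 1:10–1:100 FGF2:peptide at 280 K.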

[1] = test system: VEGF/VEGFR2/KDR interaction; assay: BIAcore competition: binding of free VEGF to immobilized sKDR/Fc chimera; set-up: species or system human; conditions: 45 nM VEGF injected for 4 min., peptide 300 μM; data not shown
How it was run: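 sKDR/Fc (20 µg/ml in 10 mM sodium acetate, pH 5.3) was amine-coupled to an EDC/NHS-activated CM5 chip (~0.06 pmol/mm2), then ethanolamine-neutralized. VEGF (45 nM) was injected for 4 min with or without 300 µM test peptide. Response (RU) was read at end of injection and plotted as percentage of maximal bound analyte.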

[2] = target: Fibroblast growth factor-2 (human); assay: SPR

Molecule | IC50 [2] [µM] | also measured
Ac-ARPSA-NH2 |  | inhibition of GM7373 cell proliferation, any mitogen (endothelial GM7373 cells; FGF2, FGF1, FGF8b, VEGF, EGF, DAG, TPA or 10% FCS, control peptide): No inhibition; effect on binding of FGF2 to immobilized sFGFR1(IIIc)/Fc chimera (FGF2/FGFR1 interaction): No effect; FGF2 binding deduced from STD spectrum (FGF2): reduced STD amplification factor
Ac-ARPCA-NH2 |  | GM7373 cell proliferation triggered by FGF2 (endothelial GM7373 cells; FGF2 0.55 nM, peptide 66 μM, 0.4% FCS, 24 hrs, cell counting, triplicate): inhibits; GM7373 cell proliferation triggered by FGF8b (endothelial GM7373 cells; FGF8b 1.66 nM, peptide 66 μM, 24 hrs, cell counting, triplicate): inhibits; binding of FGF2 to immobilized FGFR1 ID50 (FGF2/FGFR1 interaction): 30 µM; effect on binding of FGF2 to immobilized sFGFR1(IIIc)/Fc chimera (FGF2/FGFR1 interaction): significantly inhibits; binding of VEGF to immobilized sKDR/Fc chimera [1]: did not prevent
Ac-GRPCA-NH2 |  | FGF2 binding deduced from STD spectrum (FGF2): still able to bind FGF2
Ac-ARPCG-NH2 |  | FGF2 binding deduced from STD spectrum (FGF2): absence of STD signals
H-ARPCA-NH2 |  | FGF2 binding deduced from STD spectrum (FGF2): absence of STD signals
H-ARPCA-NH2 [H-ARPCA-NH2, non-acetylated pentapeptide] | 2000 | 
Ac-GRPCA-NH2 [Ac-GRPCA-NH2] | 80 | 
Ac-ARPCG-NH2 [Ac-ARPCG-NH2] | 1000 | 
Ac-GRPCG-NH2 [Ac-GRPCG-NH2] | > 3000 | 
Ac-ALPCA-NH2 [Ac-ALPCA-NH2] | > 3000 | 
Ac-ARACA-NH2 [Ac-ARACA-NH2] | > 3000 | 
Ac-ARPSA-NH2 [Ac-ARPSA-NH2] | > 3000 | 
Ac-ARPVA-NH2 [Ac-ARPVA-NH2] | > 3000 | 
Ac-ARPMA-NH2 [Ac-ARPMA-NH2] | > 3000 | 
Ac-ESLARPCAPGAPAE-NH2 [PTX3-(97-110) peptide Ac-…-NH2] | 300 | 
Ac-ESLARPCAPGA-NH2 [PTX3-(97-107) peptide Ac-…-NH2] | 300 | 
Ac-ARPCAPGAPAEARL-NH2 [PTX3-(100-113) peptide Ac-…-NH2] | 500 | 
Ac-APGAPAEARL-NH2 [PTX3-(104-113) peptide Ac-…-NH2] | 2000 | 
Ac-APCRA-NH2 [Ac-APCRA-NH2, partially scrambled pentapeptide] | 800 | 
Ac-PARAC-NH2 [Ac-PARAC-NH2, scrambled pentapeptide] | 1000 | 
